In test [1] the test system is Plasmodium berghei. The experiment in a line: Antiplasmodial activity against Plasmodium berghei infected in BALB/c mouse assessed as delay in onset of parasitemia infused once daily for 3 days by Giemsa staining relative to control.
A short description of test [2]: Ratio of IC50 for CHO cells to IC50 for Plasmodium falciparum.
Test [3] deals with Plasmodium falciparum. Put plainly: Antiplasmodial activity against Plasmodium falciparum 3D7 assessed as reduction in parasitemia at 40 nM measured between day 1 and day 2 relative to control. The test is classed as functional, organism-based. In a few lines: (§1)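 P. falciparum 3D7 cultures synchronized at mature stage on Percoll one day before the start. Set to 1% hematocrit and 2% parasitemia, treated with 40 nM or 83 nM compound, and sampled every 24 h for 4 days. Parasitemia counted on Giemsa-stained smears. Controls: uninfected RBCs, untreated cultures, sulfated β-cyclodextrin sodium salt and chloroquine.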

Test [4] deals with Plasmodium falciparum. The experiment in a line: Antiplasmodial activity against Plasmodium falciparum assessed as inhibition of parasite LDH activity after 72 hrs. It counts as functional, organism-based. The gist of the method: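 P. falciparum ItG grown in O+ human erythrocytes in RPMI-1640 with 10% human serum and 50 µM hypoxanthine. DMSO stocks (10 mg/mL) diluted two-fold serially; culture at 2% hematocrit and 2% parasitemia incubated 72 h at 37 °C under 95% N₂/3% CO₂/2% O₂. pLDH assay read at 595 nm after 1 h; IC50 by non-linear regression, mean ± SEM, n = 4; chloroquine positive control.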

The subject of test [5] is Plasmodium berghei. Put plainly: Antiplasmodial activity against Plasmodium berghei infected in BALB/c mouse assessed as delay in onset of parasitemia at 75 ug/day infused once daily for 3 days by Giemsa staining relative to control. It counts as functional, organism-based. The gist of the method:
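Female Balb/c mice, 6–8 weeks old, infected with 10⁶ P. berghei on Day 0 and followed by Giemsa-stained blood films until parasites appeared. Then infused once daily for three days with 0.5 mL RPMI-1640 or compound in RPMI-1640; vehicle control 1% (v/v) DMSO in RPMI-1640; chloroquine 15 mg/kg/day as positive control. Parasitemia by Giemsa films; five mice per group.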

Test [6] deals with Plasmodium falciparum. Put plainly: Antiplasmodial activity against Plasmodium falciparum assessed as inhibition of merozoite invasion of RBCs at 20 uM after 48 hrs by SYBR green 1 fluorescence-based flow cytometry. It counts as functional, organism-based. The gist of the method: (§2)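 Sorbitol-synchronized ring-stage P. falciparum set to 5% parasitemia and 0.5% hematocrit, then treated for 48 h. An equal volume of RPMI-1640 with 0.2 µL/mL stock SYBR-Green was added for 1 h in the dark before flow cytometry (~200,000 events). Quadrant counts of parasitized, non-parasitized and small DNA-containing events were taken relative to total erythrocytes.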
(A flow cytometer gives signals particle by particle.)

Test [7] has as its system CHO. Put plainly: Cytotoxicity against CHO cells after 48 hrs by MTT assay. It counts as cell-based. Conditions: Cricetulus griseus. In a few lines: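 CHO cells grown in RPMI-1640 with 10% fetal calf serum, 25 mM HEPES and gentamicin, to 50% confluency, then given two-fold gradients from 10 mg/mL DMSO stocks; DMSO-only control. After 48 h, MTT (10 mg/mL) was added for 30 min, then DMSO; absorbance read at 650 nm. IC50 by non-linear regression of sigmoidal dose-response curves; four determinations, mean ± SEM.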
A general note: Tetrazolium assays rely on reduction of a dye to a coloured formazan, in cell work by metabolically active cells.

For test [8], the system named is Plasmodium falciparum. Put plainly: Antiplasmodial activity against Plasmodium falciparum assessed as inhibition of parasite adherence to RBCs at 20 uM after 48 hrs by microscopic analysis. It counts as functional, organism-based.
Test [9] deals with Plasmodium falciparum. Put plainly: Antiplasmodial activity against Plasmodium falciparum 3D7 assessed as reduction in parasitemia at 83 nM measured between day 1 and day 2 relative to control. It counts as functional, organism-based. In a few lines:
as §1

In test [10] the test system is Plasmodium berghei. Put plainly: Antiplasmodial activity against Plasmodium berghei infected in BALB/c mouse assessed as reduction in parasitemia at 15 mg/kg infused once daily for 4 days measured after 4 days by YOYO-1 staining based flow cytometry relative to control. On the set-up: scale not given: the % may be the effect or the level left.
Test [11] deals with Plasmodium falciparum. Put plainly: Antiplasmodial activity against Plasmodium falciparum 3D7 assessed as reduction in parasitemia measured between day 1 and day 2 relative to control. The test is classed as functional, organism-based. In a few lines: as §1
Test [12] concerns Plasmodium falciparum. The experiment in a line: Antiplasmodial activity against Plasmodium falciparum assessed as inhibition of merozoite invasion of RBCs at 1 uM after 48 hrs by SYBR green 1 fluorescence-based flow cytometry. It counts as functional, organism-based. The gist of the method: as §2

Calls of active or inactive are those of the source. The calls are words filed in the database; no cut-off is given here.

For the molecule `C[n+]1cnn(CCCCCCCCCCCCn2c[n+](C)cn2)c1.[I-].[I-]`, the Activity is given as 50% in test [1] and 75% in test [10]. The “Ratio IC50” value in test [2] came to 6500. For the same molecule, the outcome in test [3] was inactive. In addition, the IC50 – broadly, the point on the concentration scale where inhibition reaches its midpoint – turned out to be 0.008 µM in test [4] and 52 µM in test [7]. Moreover, the result in test [5] and in [9] was Active. Also, the inhibition entry in test [6] is “inactive”. Also, the inhibition entry in test [8] is “Active”.
Regarding `CCN(CC)CCCC(C)Nc1ccnc2cc(Cl)ccc12` (configuration not stated), the result in [11] was Active. In addition, the inhibition entry in [12] is “Active”.

The record behind these values is ChEMBL document CHEMBL1921730, “The anti-malarial activity of bivalent imidazolium salts” (Bioorg Med Chem, 2011).
